ChEMBL document CHEMBL5352450, “Synthesis and structure-activity relationship studies of original cyclic diadenosine derivatives as nanomolar inhibitors of NAD kinase from pathogenic bacteria” (Eur J Med Chem, 2023)
The source made the active and inactive calls. No cut-off for these calls is given here.

Columns and labels:
NAD kinase 1 = target: T1, NAD kinase 1 (Listeria monocytogenes serotype 4b (strain F2365), UniProt Q721J8); assay: Inhibition of Listeria monocytogenes NADK1 expressed in Escherichia coli assessed as inhibition constant measured every 32 secs for 32 mins by absorbance based analysis
T1 sequence (Q721J8 whole entry): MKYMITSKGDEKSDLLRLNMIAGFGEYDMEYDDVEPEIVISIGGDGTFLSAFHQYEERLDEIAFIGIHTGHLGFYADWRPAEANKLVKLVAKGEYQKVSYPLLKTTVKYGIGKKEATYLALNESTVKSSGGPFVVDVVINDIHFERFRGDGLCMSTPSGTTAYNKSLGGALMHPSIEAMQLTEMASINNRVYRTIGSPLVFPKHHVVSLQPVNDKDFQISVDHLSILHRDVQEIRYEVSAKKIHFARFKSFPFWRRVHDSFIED

Staphylococcus aureus [1] = assay: Antibacterial activity against Staphylococcus aureus assessed as bacterial growth inhibition in presence of polymyxin B by microplate reader assay; type: functional, organism-based
Procedure, shortened: (§1)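 Same diluted-culture BHI set-up (S. aureus Xen36 in 25% PBS/10% DMSO; L. monocytogenes EGDe in 25% PBS/1% DMSO) with each compound plus polymyxin B at 20, 40, 60 or 80 µg/mL. Incubated shaking at 200 rpm, 37°C; growth monitored by microplate reader.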

Staphylococcus aureus [2] = assay: Antibacterial activity against Staphylococcus aureus assessed as reduction in bacterial growth at 0.01 ug/ml incubated for 6 hrs by microplate reader assay; type: functional, organism-based; conditions: dose 0.01 µg/ml
Procedure, shortened: (§2)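 Overnight 37°C BHI cultures (S. aureus Xen36; L. monocytogenes EGDe) diluted 1:100 into BHI with compound at 0.01 µg/mL in 25% PBS/10% DMSO (S. aureus) or 25% PBS/1% DMSO (Listeria). Controls: vehicle and 10 µg/mL levofloxacin. Shaken at 200 rpm, 37°C, 6 h; growth read on plate reader as percent growth; n=6 biological replicates, one-way ANOVA.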

Listeria monocytogenes [3] = assay: Antibacterial activity against Listeria monocytogenes assessed as bacterial growth inhibition in presence of polymyxin B by microplate reader assay; type: functional, organism-based
Procedure, shortened: as §1

Listeria monocytogenes [4] = assay: Antibacterial activity against Listeria monocytogenes assessed as reduction in bacterial growth at 0.01 ug/ml incubated for 6 hrs by microplate reader assay; type: functional, organism-based; conditions: dose 0.01 µg/ml
Procedure, shortened: as §2

NCCC(=O)NC[C@H]1O[C@@H](n2c(C#CCN(CC(=O)O)C[C@H]3O[C@@H](n4cnc5c(N)ncnc54)[C@H](O)[C@@H]3O)nc3c(N)ncnc32)[C@H](O)[C@@H]1O
Ki (NAD kinase 1): 19 µM

NCCCNC(=O)NC[C@H]1O[C@@H](n2c(C#CCN(CC(=O)O)C[C@H]3O[C@@H](n4cnc5c(N)ncnc54)[C@H](O)[C@@H]3O)nc3c(N)ncnc32)[C@H](O)[C@@H]1O
Ki (NAD kinase 1): 16 µM

Nc1ncnc2c1ncn2[C@@H]1O[C@H](CN2CC#Cc3nc4c(N)ncnc4n3[C@@H]3O[C@H](CNC(=O)CNC(=O)C2)[C@@H](O)[C@H]3O)[C@@H](O)[C@H]1O
Activity (Staphylococcus aureus [1]): Active
Ki (NAD kinase 1): 15 µM
Activity (Staphylococcus aureus [2]): inactive
Activity (Listeria monocytogenes [3]): inactive
Activity (Listeria monocytogenes [4]): inactive

NCCN(CC#Cc1nc2c(N)ncnc2n1[C@@H]1O[C@H](CNC(=O)CC(=O)O)[C@@H](O)[C@H]1O)C[C@H]1O[C@@H](n2cnc3c(N)ncnc32)[C@H](O)[C@@H]1O
Ki (NAD kinase 1): 53 µM

Nc1ncnc2c1ncn2[C@@H]1O[C@H](CN2CC#Cc3nc4c(N)ncnc4n3[C@@H]3O[C@H](CNC(=O)NCCCNC(=O)C2)[C@@H](O)[C@H]3O)[C@@H](O)[C@H]1O
Activity (Staphylococcus aureus [1]): Active
Ki (NAD kinase 1): 0.177 µM
Activity (Staphylococcus aureus [2]): inactive
Activity (Listeria monocytogenes [3]): inactive
Activity (Listeria monocytogenes [4]): inactive

NCCS(=O)(=O)NC[C@H]1O[C@@H](n2c(C#CCN(CC(=O)O)C[C@H]3O[C@@H](n4cnc5c(N)ncnc54)[C@H](O)[C@@H]3O)nc3c(N)ncnc32)[C@H](O)[C@@H]1O
Ki (NAD kinase 1): 91 µM

NCC(=O)NC[C@H]1O[C@@H](n2c(C#CCN(CC(=O)O)C[C@H]3O[C@@H](n4cnc5c(N)ncnc54)[C@H](O)[C@@H]3O)nc3c(N)ncnc32)[C@H](O)[C@@H]1O
Ki (NAD kinase 1): 104 µM

Nc1ncnc2c1ncn2[C@@H]1O[C@H](CN2CC#Cc3nc4c(N)ncnc4n3[C@@H]3O[C@H](CNC(=O)NCCNC(=O)C2)[C@@H](O)[C@H]3O)[C@@H](O)[C@H]1O
Activity (Staphylococcus aureus [1]): Active
Ki (NAD kinase 1): 7.6 µM
Activity (Staphylococcus aureus [2]): inactive
Activity (Listeria monocytogenes [3]): inactive
Activity (Listeria monocytogenes [4]): inactive

Nc1ncnc2c1ncn2[C@@H]1O[C@H](CN2CC#Cc3nc4c(N)ncnc4n3[C@@H]3O[C@H](CNC(=O)CC(=O)NCC2)[C@@H](O)[C@H]3O)[C@@H](O)[C@H]1O
Activity (Staphylococcus aureus [1]): Active
Ki (NAD kinase 1): 6.8 µM
Activity (Staphylococcus aureus [2]): inactive
Activity (Listeria monocytogenes [3]): inactive
Activity (Listeria monocytogenes [4]): inactive

Nc1ncnc2c1ncn2[C@@H]1O[C@H](COCC#Cc2nc3c(N)ncnc3n2[C@@H]2O[C@H](CO)[C@@H](O)[C@H]2O)[C@@H](O)[C@H]1O
Activity (Listeria monocytogenes [4]): inactive

NCCNC(=O)NC[C@H]1O[C@@H](n2c(C#CCN(CC(=O)O)C[C@H]3O[C@@H](n4cnc5c(N)ncnc54)[C@H](O)[C@@H]3O)nc3c(N)ncnc32)[C@H](O)[C@@H]1O
Ki (NAD kinase 1): 18 µM

Nc1ncnc2c1ncn2[C@@H]1O[C@H](CN2CC#Cc3nc4c(N)ncnc4n3[C@@H]3O[C@H](CNC(=O)CCNC(=O)C2)[C@@H](O)[C@H]3O)[C@@H](O)[C@H]1O
Activity (Staphylococcus aureus [1]): Active
Ki (NAD kinase 1): 0.504 µM
Activity (Staphylococcus aureus [2]): inactive
Activity (Listeria monocytogenes [3]): inactive
Activity (Listeria monocytogenes [4]): inactive

NCCS(=O)(=O)NC[C@H]1O[C@@H](n2c(C#CCOC[C@H]3O[C@@H](n4cnc5c(N)ncnc54)[C@H](O)[C@@H]3O)nc3c(N)ncnc32)[C@H](O)[C@@H]1O
Ki (NAD kinase 1): 5.5 µM

C[C@H]1COc2c(N3CCN(C)CC3)c(F)cc3c(=O)c(C(=O)O)cn1c23
Activity (Listeria monocytogenes [4]): inactive

Nc1ncnc2c1ncn2[C@@H]1O[C@H](CN2CC#Cc3nc4c(N)ncnc4n3[C@@H]3O[C@H](CNS(=O)(=O)CCNC(=O)C2)[C@@H](O)[C@H]3O)[C@@H](O)[C@H]1O
Activity (Staphylococcus aureus [1]): Active
Ki (NAD kinase 1): 0.054 µM
Activity (Staphylococcus aureus [2]): inactive
Activity (Listeria monocytogenes [3]): inactive
Activity (Listeria monocytogenes [4]): inactive
